PMC11421684 (Food and chemical toxicology : an international journal …, 2014)
Where “and” joins values, the source holds several entries; their conditions need not be identical. Equal values may be shown once.

Legend:
[1] = oral, female rats; ref Jacob et al., 2012; cited from earlier work
[2] = Serum triazine analysis by LC-MS/MS; format: in vivo; conditions: pregnant female rats, individual rat; label = dose group; LOD 0.4 μg/mL
In short: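 Serum was collected from each rat after 10 daily gavages of 1000 mg/kg BW/day test compound or vehicle. Melamine and cyanuric acid were quantified by a previously published LC-MS/MS method, validated with pre-spiked serum samples at several fortification levels. Natural-log serum concentrations were compared between pregnant and non-pregnant rats by two-sided t-test (p ≤ 0.05).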

rats = assay: Clinical observations and survival; format: in vivo, rat; conditions: pregnant and non-pregnant rats; 1000 mg/kg BW/day
In short: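 Female rats, time-pregnant or non-pregnant, were weight-stratified and randomised from GD10. They were gavaged each morning for 10 days with 1% CMC-Na vehicle or 1000 mg/kg BW/day test compound at 1 mL/100 g (n = 11/group; pregnant high-triazine group n = 13). Observations were made at least twice on day 1, then at least daily, covering skin, fur, eyes, mucosa, autonomic/CNS signs and behaviour. Animals removed early were counted as deaths.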

[3] = Weight gains, feed and water consumption of gavaged rats; format: in vivo, rat; conditions: for Total feed consumption (g ± SEM) / Total water consumption (g ± SEM): 1000 mg/kg BW/day
In short: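 Rats were housed singly at 18–26 °C, 40–70% RH and 12 h light/dark, with feed and water ad libitum. They were gavaged for 10 days from GD10 with vehicle (1% CMC-Na) or 1000 mg/kg BW/day test compound. Fluid intake was measured every 3 days and feed every 7 days. For dams, adjusted gain = GD20 body weight minus gravid uterus weight and GD10 weight.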

kidney and bladder = assay: Histopathology of kidney and bladder; format: in vivo, rat
kidney = assay: Kidney wet-mount analysis for renal crystals; format: in vivo, rat; conditions: pregnant and non-pregnant combined, wet-mount
In short: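 After 10 days of gavage at 1000 mg/kg BW/day, a thin fresh renal slice spanning cortex and medulla was weighed. It was compressed between two slides with a coverslip and examined fresh by light microscopy. Crystals were ranked on a subjective 0–5 scale; some views used polarised light.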

[4] = Formalin, ethanol and freezing effects on renal crystals; parameters: species or system rat
In short: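 Fresh kidney wet-mounts with crystal rank 4–5 were flooded with 10% neutral buffered formalin and photographed repeatedly. Times were 0, 1, 2, 3 and 24 h for melamine-exposed kidney and 0, 10, 20, 30 min and 1 h for cyanuric acid-exposed kidney. Sections in 100% ethanol were checked daily for up to 6 days. Frozen tissue, either freeze–thawed or held at −70 °C, was cut into 6 μm cryosections, unstained or unfixed H&E.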

fetuses = assay: Fetal data; format: in vivo, rat; conditions: dams, 1000 mg/kg BW/day, GD20
In short: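 Dams were dosed by gavage (1000 mg/kg BW/day or 1% CMC-Na vehicle) for 10 days from GD10. At GD20 necropsy, the gravid uterus was removed whole and weighed. Each viable fetus was recorded for uterine position, sex, weight, crown-rump length and external abnormalities. Runts were defined as below 70% of the control litter average weight by gender.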

[5] = Body weight and organ weights standardized to body weight; format: in vivo, rat; conditions: for GD20 Body weight (g ± SEM) / Heart weight standardized to body weight (% ± SEM) / Left kidney weight standardized to body weight (% ± SEM) / Liver weight standardized to body weight (% ± SEM) / Right kidney weight standardized to body weight (% ± SEM) / Spleen weight standardized to body weight (% ± SEM) / Paired kidney weight standardized to body weight (% ± SEM): 1000 mg/kg BW/day; for Paired kidney weight standardized to body weight (% ± SEM): group mean, 1000 mg/kg/day
[6] = Amniotic fluid triazine analysis by LC-MS/MS; format: in vivo, rat; conditions: pregnant female rats, pooled by dam; label = dose group; LOD 0.4 μg/mL
In short: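 Amniotic fluid came from GD20 dams gavaged for 10 days with vehicle or 1000 mg/kg BW/day test compound. Melamine and cyanuric acid were measured by a previously published LC-MS/MS method, validated with pre-spiked amniotic fluid. Serum-to-amniotic fluid Pearson correlations were run only on rats with both samples (p ≤ 0.05).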

[7] = Serum chemistry, renal function; format: in vivo, rat; conditions: for Blood urea nitrogen (mean ± SEM) / Creatinine (mean ± SEM) / Uric acid (mean ± SEM): serum
In short: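 Serum was taken from pregnant and non-pregnant rats after 10 days of gavage with vehicle or 1000 mg/kg BW/day test compound. Samples were brought to room temperature. BUN, creatinine and uric acid were measured on a benchtop veterinary chemistry analyser. Results were compared with control and the other treated group.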

pregnant rats = assay: Reproductive indices at necropsy; format: in vivo, rat
In short: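 Time-pregnant rats were gavaged daily for 10 days from GD10 with 1% CMC-Na or 1000 mg/kg BW/day test compound. At necropsy the gravid uterus was removed whole and weighed, and corpora lutea, implants, and early and late deaths were recorded. Groups were compared against both control and the other triazine group.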

[8] = not pregnant rats, 1000 mg/kg BW/day
[9] = pregnant and non-pregnant pooled
[10] = pregnant rats, 1000 mg/kg BW/day
[11] = dams, 1000 mg/kg BW/day, necropsy GD20

Oc1nc(O)nc(O)n1 [CYA, cyanuric acid]
Area under the curve (AUC) [1]: 1375 ng·h/mL
Half-life [1]: 59.4 min
MEL concentration, Serum [2]: <LOD
Maternal health during 10 day dosing period (rats): no treatment related health effects
Total feed consumption (g ± SEM) ([3]; not pregnant rats): 158.6 ± 8.8 g
Total water consumption (g ± SEM) ([3]; not pregnant rats): 264 ± 21.2 g
Total bw gain (g ± SEM) ([3]; not pregnant rats, 1000 mg/kg BW/day gavage 10 days, brackets indicate negative): 16.0 ± 4.1 g
Total feed consumption (g ± SEM) ([3]; pregnant rats): 220.1 ± 5.4 g
Total water consumption (g ± SEM) ([3]; pregnant rats): 353.6 ± 17.5 g
Total bw gain (g ± SEM) ([3]; pregnant rats, 1000 mg/kg BW/day gavage GD10-20): 94.2 ± 3.3 g
Number of rats with epithelial necrosis in the bladder (kidney and bladder; MEL: pregnant rats, minimal to marked, CYA: 1 pregnant, 2 non-pregnant, mild): Three
Number of rats with tubular dilation and necrosis (kidney and bladder; kidney, H&E, of 22 treated rats): 5
Treated rats that developed renal crystals (percent) (kidney; MEL n = 24, CYA n = 22): 18%
Number of treated rats that developed renal crystals (kidney; MEL of 24, CYA of 22): 4
Stability of crystals to freeze–thaw cycles ([4]; frozen kidney tissue, CYA stable if held at −70 °C): dissolved
Time at which almost all crystals were gone in formalin ([4]; kidney wet-mount sections): 30 min
Average crown rump length (mean cm ± SEM) (fetuses): 4.10 ± 0.02 cm
Average fetal body weight (g ± SEM) (fetuses): 4.06 ± 0.05 g
Litter size (mean ± SEM) (fetuses): 13.2 ± 0.6
GD20 Body weight (g ± SEM) ([5]; not pregnant rats): 234.3 ± 4.5 g
Heart weight standardized to body weight (% ± SEM) ([5]; not pregnant rats): 0.38 ± 0.01%
Left kidney weight standardized to body weight (% ± SEM) ([5]; not pregnant rats): 0.43 ± 0.02%
Liver weight standardized to body weight (% ± SEM) ([5]; not pregnant rats): 3.48 ± 0.07 %
Right kidney weight standardized to body weight (% ± SEM) ([5]; not pregnant rats): 0.45 ± 0.03%
Spleen weight standardized to body weight (% ± SEM) ([5]; not pregnant rats): 0.23 ± 0.02%
Paired kidney weight standardized to body weight (% ± SEM) ([5]; not pregnant rats): 0.88% and 0.88 ± 0.05%
GD20 Body weight (g ± SEM) ([5]; pregnant rats): 351.3 ± 6.1 g
Heart weight standardized to body weight (% ± SEM) ([5]; pregnant rats): 0.30 ± 0.01%
Left kidney weight standardized to body weight (% ± SEM) ([5]; pregnant rats): 0.28 ± 0.02%
Liver weight standardized to body weight (% ± SEM) ([5]; pregnant rats): 3.58 ± 0.09%
Right kidney weight standardized to body weight (% ± SEM) ([5]; pregnant rats): 0.30 ± 0.01%
Spleen weight standardized to body weight (% ± SEM) ([5]; pregnant rats): 0.17 ± 0.01%
Paired kidney weight standardized to body weight (% ± SEM) ([5]; pregnant rats): 0.58% and 0.58 ± 0.03%
Standardized paired kidney weight of individual rats with renal crystals ([5]; two non-pregnant rats with crystals, both the same value): 1.22%
Standardized paired kidney weight of individual rats with renal crystals ([5]; two pregnant rats with crystals): 0.74% and 0.77%
MEL concentration, Amniotic Fluid [6]: <LOD
Effect on uric acid serum levels versus control rats ([7]; 1000 mg/kg BW/day): did not appear to have an effect
Mean BUN of treated rats with renal crystals ([7]; 4 rats (2 pregnant and 2 non-pregnant)): 31 mg/dL
Blood urea nitrogen (mean ± SEM) [7, 8]: 17.82 ± 2.33 mg/dL
Creatinine (mean ± SEM) [7, 8]: 0.59 ± 0.07 mg/dL
Uric acid (mean ± SEM) [7, 8]: 5.26 ± 0.27^& mg/dL
Mean BUN of the other treated rats (without crystals) [7, 9]: 15 mg/dL
Mean creatinine of treated rats with crystals [7, 9]: 1.1 mg/dL
Mean creatinine of treated rats without crystals [7, 9]: 0.5 mg/dL
Blood urea nitrogen (mean ± SEM) [7, 10]: 17.45 ± 2.26 mg/dL
Creatinine (mean ± SEM) [7, 10]: 0.59 ± 0.07 mg/dL
Uric acid (mean ± SEM) [7, 10]: 3.37 ± 0.28 mg/dL
Effect on reproductive indices compared with controls (pregnant rats; 1000 mg/kg BW/day): did not appear to have an effect
No. corpea lutea (mean ± SEM) (pregnant rats; dams, 1000 mg/kg BW/day gavage GD10-20, necropsy GD20): 15.1 ± 0.5
Early and late deaths (mean% of implants ± SEM) (pregnant rats; [11]): 3.4 ± 1.6 % of implants
Early deaths (mean% of implants ± SEM) (pregnant rats; [11]): 1.3 ± 0.9 % of implants
Implant efficiency (mean% ± SEM) (pregnant rats; [11]): 90.7 ± 3.0%
Late deaths (mean% of implants ± SEM) (pregnant rats; [11]): 2.0 ± 1.6 % of implants
No. fetuses alive (mean ± SEM) (pregnant rats; [11]): 13.2 ± 0.6
No. implants (mean ± SEM) (pregnant rats; [11]): 13.6 ± 0.5
Percent alive both genders (mean% ± SEM) (pregnant rats; [11]): 96.7 ± 1.6%
Percent live females (mean% ± SEM) (pregnant rats; [11]): 40.7 ± 3.8%
